Reference: ChEMBL document CHEMBL1142193, “Dual targeting of GyrB and ParE by a novel aminobenzimidazole class of antibacterial compounds” (2007)
Converted amounts (≈) assume the structure as drawn. The source made the active and inactive calls. The rule behind the calls is not given here.

How the values were obtained:
Streptococcus pneumoniae [1] = experiment: Antibacterial activity against Streptococcus pneumoniae ATCC BAA-255 with GyrB T172A and ParE T172A mutation after 18 to 20 hrs; format: functional
In short: (§1)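 MICs followed CLSI guidelines. Strains were grown overnight at 35°C on solid medium. Inocula were prepared with a Prompt system. Compounds were serially diluted twofold in 100% DMSO at 200x and diluted 1:200 into medium, for a final 0.5% DMSO. Plates were incubated at 35°C for 18 to 20 h and read visually. A twofold MIC variation was taken as assay error.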

Enterococcus faecalis [2] = experiment: Antibacterial activity against Enterococcus faecalis ATCC 29212 with ParE T169A mutation after 18 to 20 hrs; format: functional; in short: as §1
Staphylococcus aureus [3] = experiment: Antibacterial activity against Staphylococcus aureus ATCC 29213 with GyrB T173I mutation after 18 to 20 hrs; format: functional; in short: as §1
Staphylococcus aureus [4] = experiment: Antibacterial activity against Staphylococcus aureus ATCC 29213 carrying plasmid expressing GyrB T173N mutant; format: functional
Staphylococcus aureus [5] = experiment: Antibacterial activity against Staphylococcus aureus ATCC 29213 with GyrB T173I and GrlB T166A mutation after 18 to 20 hrs; format: functional; in short: as §1
Escherichia coli = experiment: Reduction in steady-state levels of supercoiled pUC18 in Escherichia coli CAG12184 tolC mutant; format: functional, organism-based
In short: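 Cells carrying pUC18 grown at 37°C in caMHB with 100 µg/ml ampicillin to OD600 0.5, then exposed 1 h at 37°C with shaking to a twofold dilution series spanning the MIC. Plasmid isolated, concentrated, run on 1% TBE-agarose alongside supercoiled markers for 16 h, stained with ethidium bromide.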

Streptococcus pneumoniae [6] = experiment: Antibacterial activity against Streptococcus pneumoniae ATCC BAA-255 with ParE T172I mutation after 18 to 20 hrs; format: functional; in short: as §1
Staphylococcus aureus [7] = experiment: Antibacterial activity against Staphylococcus aureus ATCC 29213 carrying plasmid expressing GyrB R144I mutant; format: functional
Staphylococcus aureus [8] = experiment: Antibacterial activity against novobiocin-resistant Staphylococcus aureus ATCC 29213 with GyrB R144I mutation after 18 to 20 hrs; format: functional; in short: as §1
Staphylococcus aureus [9] = experiment: Antibacterial activity against Staphylococcus aureus ATCC 29213 with GyrB R144I mutation without plasmid; format: functional
Haemophilus influenzae [10] = experiment: Antibacterial activity against novobiocin-resistant Haemophilus influenzae ATCC 51907 with GyrB R140L mutation after 18 to 20 hrs; format: functional; in short: as §1
Staphylococcus aureus [11] = experiment: Antibacterial activity against Staphylococcus aureus ATCC 29213 with GyrB T173N and GrlB T166A mutation after 18 to 20 hrs; format: functional; in short: as §1
Staphylococcus aureus [12] = experiment: Antibacterial activity against Staphylococcus aureus ATCC 29213 carrying plasmid expressing GyrB T173I mutant; format: functional
Enterococcus faecalis [13] = experiment: Antibacterial activity against Enterococcus faecalis ATCC 29212 after 18 to 20 hrs; format: functional; in short: as §1
Staphylococcus aureus [14] = experiment: Antibacterial activity against Staphylococcus aureus ATCC 29213 with GyrB T173N mutation without plasmid; format: functional
Staphylococcus aureus [15] = experiment: Antibacterial activity against Staphylococcus aureus ATCC 29213 with GyrB T173N mutation after 18 to 20 hrs; format: functional; in short: as §1
Staphylococcus aureus [16] = experiment: Antibacterial activity against Staphylococcus aureus ATCC 29213 with GyrB T173I mutation without plasmid; format: functional
Enterococcus faecalis [17] = experiment: Antibacterial activity against Enterococcus faecalis ATCC 29212 with GyrB T167I mutation after 18 to 20 hrs; format: functional; in short: as §1
Haemophilus influenzae [18] = experiment: Antibacterial activity against novobiocin-resistant Haemophilus influenzae ATCC 51907 with GyrB R140H mutation after 18 to 20 hrs; format: functional; in short: as §1
Enterococcus faecalis [19] = experiment: Antibacterial activity against Enterococcus faecalis ATCC 29212 with GyrB T167I and ParE T169A mutation after 18 to 20 hrs; format: functional; in short: as §1
Haemophilus influenzae [20] = experiment: Antibacterial activity against novobiocin-resistant Haemophilus influenzae ATCC 51907 with GyrB R140C mutation after 18 to 20 hrs; format: functional; in short: as §1
Enterococcus faecalis [21] = experiment: Antibacterial activity against Enterococcus faecalis ATCC 29212 with GyrB T167A mutation after 18 to 20 hrs; format: functional; in short: as §1
Streptococcus pneumoniae [22] = experiment: Antibacterial activity against novobiocin-resistant Streptococcus pneumoniae ATCC BAA-255 with GyrB S127L mutation after 18 to 20 hrs; format: functional; in short: as §1
Haemophilus influenzae [23] = experiment: Antibacterial activity against Haemophilus influenzae ATCC 51907 with GyrB T169I mutation after 18 to 20 hrs; format: functional; in short: as §1
Staphylococcus aureus [24] = experiment: Antibacterial activity against Staphylococcus aureus ATCC 29213 carrying plasmid expressing wild type GyrB; format: functional
Enterococcus faecalis [25] = experiment: Antibacterial activity against Enterococcus faecalis ATCC 29212 with GyrB T167A and ParE T169A mutation after 18 to 20 hrs; format: functional; in short: as §1
Streptococcus pneumoniae [26] = experiment: Antibacterial activity against Streptococcus pneumoniae ATCC BAA-255 with ParE T172A mutation after 18 to 20 hrs; format: functional; in short: as §1
Streptococcus pneumoniae [27] = experiment: Antibacterial activity against Streptococcus pneumoniae ATCC BAA-255 after 18 to 20 hrs; format: functional; in short: as §1
Haemophilus influenzae [28] = experiment: Antibacterial activity against Haemophilus influenzae ATCC 51907 after 18 to 20 hrs; format: functional; in short: as §1
Staphylococcus aureus [29] = experiment: Antibacterial activity against Staphylococcus aureus ATCC 29213 after 18 to 20 hrs; format: functional; in short: as §1
Staphylococcus aureus [30] = experiment: Antibacterial activity against Staphylococcus aureus ATCC 29213 without plasmid; format: functional
Staphylococcus aureus [31] = experiment: Inhibition of DNA synthesis in Staphylococcus aureus ATCC 29213 assessed as [3H]thymidine incorporation; format: functional
In short: (§2)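 Log-phase cells exposed in duplicate to compound at 5x MIC; labelled-precursor uptake measured over 15 min, stopped with 10% trichloroacetic acid. Incorporation expressed as percent of untreated control (taken as 100%).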

Staphylococcus aureus [32] = experiment: Inhibition of RNA synthesis in Staphylococcus aureus ATCC 29213 assessed as [3H]uridine incorporation; format: functional; in short: as §2
Staphylococcus aureus [33] = experiment: Inhibition of protein synthesis in Staphylococcus aureus ATCC 29213 assessed as [3H]aminoacid incorporation; format: functional

SMILES | MIC (Streptococcus pneumoniae [1]) [µg/mL] | MIC (Enterococcus faecalis [2]) [µg/mL] | MIC (Staphylococcus aureus [3]) [µg/mL] | MIC (Staphylococcus aureus [4]) [µg/mL] | MIC (Staphylococcus aureus [5]) [µg/mL] | MIC (Staphylococcus aureus [7]) [µg/mL] | MIC (Staphylococcus aureus [8]) [µg/mL] | MIC (Staphylococcus aureus [9]) [µg/mL] | MIC (Haemophilus influenzae [10]) [µg/mL] | MIC (Staphylococcus aureus [11]) [µg/mL] | MIC (Staphylococcus aureus [12]) [µg/mL] | MIC (Enterococcus faecalis [13]) [µg/mL] | MIC (Staphylococcus aureus [14]) [µg/mL] | MIC (Staphylococcus aureus [15]) [µg/mL] | MIC (Staphylococcus aureus [16]) [µg/mL] | MIC (Enterococcus faecalis [17]) [µg/mL] | MIC (Haemophilus influenzae [18]) [µg/mL] | MIC (Enterococcus faecalis [19]) [µg/mL] | MIC (Haemophilus influenzae [20]) [µg/mL] | MIC (Enterococcus faecalis [21]) [µg/mL] | other results
CCNC(=O)Nc1nc2cc(-c3cccnc3)cc(-c3ncccc3F)c2[nH]1 | 0.25 (≈ 0.664 µM) | 0.064 (≈ 0.17 µM) | 0.5 (≈ 1.33 µM) | 0.25 (≈ 0.664 µM) | 4 (≈ 10.6 µM) | 0.06 (≈ 0.159 µM) | 0.06 (≈ 0.159 µM) | 0.06 (≈ 0.159 µM) | 1 (≈ 2.66 µM) | > 8 | 0.13 (≈ 0.345 µM) | 0.032 (≈ 0.085 µM) | 0.25 (≈ 0.664 µM) | 0.5 (≈ 1.33 µM) | 0.25 (≈ 0.664 µM) | 0.064 (≈ 0.17 µM) | 1 (≈ 2.66 µM) | 1 (≈ 2.66 µM) | 1 (≈ 2.66 µM) | 0.032 (≈ 0.085 µM) | Activity (Escherichia coli): Dose-dependent effect; MIC (Streptococcus pneumoniae [6]): 0.016 µg/mL (≈ 0.0425 µM); MIC (Streptococcus pneumoniae [22]): 0.002 µg/mL (≈ 0.00531 µM); MIC (Haemophilus influenzae [23]): > 64 µg/mL; MIC (Staphylococcus aureus [24]): 0.06 µg/mL (≈ 0.159 µM); MIC (Enterococcus faecalis [25]): 0.5 µg/mL (≈ 1.33 µM); MIC (Streptococcus pneumoniae [26]): 0.016 µg/mL (≈ 0.0425 µM); MIC (Streptococcus pneumoniae [27]): 0.004 µg/mL (≈ 0.0106 µM); MIC (Haemophilus influenzae [28]): 1 µg/mL (≈ 2.66 µM); MIC (Staphylococcus aureus [29]): 0.03 µg/mL (≈ 0.0797 µM); MIC (Staphylococcus aureus [30]): 0.06 µg/mL (≈ 0.159 µM)
O=C(O)c1cn(C2CC2)c2cc(N3CCNCC3)c(F)cc2c1=O [CIPROFLOXACIN] | 0.25 (≈ 0.754 µM) | 1 (≈ 3.02 µM) | 0.25 (≈ 0.754 µM) | 0.25 (≈ 0.754 µM) | 0.25 (≈ 0.754 µM) | 0.25 (≈ 0.754 µM) | 0.25 (≈ 0.754 µM) | 0.25 (≈ 0.754 µM) | 0.004 (≈ 0.0121 µM) | 0.25 (≈ 0.754 µM) | 0.25 (≈ 0.754 µM) | 1 (≈ 3.02 µM) | 0.25 (≈ 0.754 µM) | 0.25 (≈ 0.754 µM) | 0.25 (≈ 0.754 µM) | 1 (≈ 3.02 µM) | 0.004 (≈ 0.0121 µM) | 0.5 (≈ 1.51 µM) | 0.004 (≈ 0.0121 µM) | 0.5 (≈ 1.51 µM) | Activity (Staphylococcus aureus [31]): Active; Activity (Staphylococcus aureus [32]): inactive; Activity (Staphylococcus aureus [33]): inactive; MIC (Streptococcus pneumoniae [22]): 0.25 µg/mL (≈ 0.754 µM); MIC (Haemophilus influenzae [23]): 0.004 µg/mL (≈ 0.0121 µM); MIC (Staphylococcus aureus [24]): 0.25 µg/mL (≈ 0.754 µM); MIC (Enterococcus faecalis [25]): 0.5 µg/mL (≈ 1.51 µM); MIC (Streptococcus pneumoniae [26]): 0.25 µg/mL (≈ 0.754 µM); MIC (Haemophilus influenzae [28]): 0.004 µg/mL (≈ 0.0121 µM); MIC (Staphylococcus aureus [29]): 0.25 µg/mL (≈ 0.754 µM); MIC (Staphylococcus aureus [30]): 0.25 µg/mL (≈ 0.754 µM)
CO[C@@H]1[C@@H](OC(N)=O)[C@@H](O)[C@H](Oc2ccc3c(O)c(NC(=O)c4ccc(O)c(CC=C(C)C)c4)c(=O)oc3c2C)OC1(C)C [NOVOBIOCIN] | 4 (≈ 6.53 µM) | 8 (≈ 13.1 µM) | 1 (≈ 1.63 µM) | 0.13 (≈ 0.212 µM) | 2 (≈ 3.26 µM) | 8 (≈ 13.1 µM) | 8 (≈ 13.1 µM) | 8 (≈ 13.1 µM) | 4 (≈ 6.53 µM) | 0.25 (≈ 0.408 µM) | 0.5 (≈ 0.816 µM) | 8 (≈ 13.1 µM) | 0.25 (≈ 0.408 µM) | 0.25 (≈ 0.408 µM) | 2 (≈ 3.26 µM) | 32 (≈ 52.2 µM) | 4 (≈ 6.53 µM) | 16 (≈ 26.1 µM) | 8 (≈ 13.1 µM) | 16 (≈ 26.1 µM) | MIC (Streptococcus pneumoniae [6]): 0.5 µg/mL (≈ 0.816 µM); MIC (Streptococcus pneumoniae [22]): 8 µg/mL (≈ 13.1 µM); MIC (Haemophilus influenzae [23]): 0.25 µg/mL (≈ 0.408 µM); MIC (Staphylococcus aureus [24]): 0.13 µg/mL (≈ 0.212 µM); MIC (Enterococcus faecalis [25]): 16 µg/mL (≈ 26.1 µM); MIC (Streptococcus pneumoniae [26]): 0.5 µg/mL (≈ 0.816 µM); MIC (Streptococcus pneumoniae [27]): 0.5 µg/mL (≈ 0.816 µM); MIC (Haemophilus influenzae [28]): 0.064 µg/mL (≈ 0.104 µM); MIC (Staphylococcus aureus [29]): 0.13 µg/mL (≈ 0.212 µM); MIC (Staphylococcus aureus [30]): 0.13 µg/mL (≈ 0.212 µM)
